# Measured values published in ChEMBL document CHEMBL1135354, “Synthesis and activity of a novel class of tribasic macrocyclic antibiotics: the triamilides” (2002).
# Experiments:
# Format in all cases: functional
# Escherichia coli = assay: In vitro minimum inhibitory concentration required to inhibit growth of Escherichia coli.; conditions: Escherichia coli
# Method in brief: (§1)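 Broth microdilution per NCCLS; E. coli 51A0150 (poultry lung) and P. multocida 59A0067 (turkey). Overnight BHI plate colonies suspended in saline to OD625 0.09 (0.5 McFarland), diluted 1:100 in BHI broth; final ~5×10^5 cfu/mL against 2-fold serial dilutions in BHI broth.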
# Pasteurella multocida [1] = assay: Effective dose required to inhibit Pasteurella multocida infection model in mouse by subcutaneous administration; conditions: Pasteurella multocida, sc; read-out: ED50
# Method in brief: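 Mice infected intranasally with P. multocida (respiratory disease model); drug given subcutaneously 0.5 h post-infection at 5–80 mg/kg. ED50 derived from number of surviving mice 4 days after infection.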
# Pasteurella multocida [2] = assay: Minimum inhibitory concentration required to inhibit growth of Pasteurella multocida in vitro by microdilution method.; conditions: Pasteurella multocida; read-out: MIC; method in brief: as §1
structure (smiles),measurement,setting,value
CC[C@H]1OC(=O)[C@H](C)[C@@H](O[C@H]2C[C@@](C)(OC)[C@](O)(CN(C)C)[C@H](C)O2)[C@H](C)[C@@H](O[C@@H]2O[C@H](C)C[C@H](N(C)C)[C@H]2O)[C@](C)(O)C[C@@H](C)CN[C@H](C)[C@@H](O)[C@]1(C)O,MIC,Escherichia coli,0.39 µg/mL
same,ED50,Pasteurella multocida [1],5.9 mg/kg
same,MIC,Pasteurella multocida [2],0.05 µg/mL
CC[C@H]1OC(=O)[C@H](C)[C@@H](O[C@H]2C[C@@](C)(OC)[C@](O)(CN3CCCC3)[C@H](C)O2)[C@H](C)[C@@H](O[C@@H]2O[C@H](C)C[C@H](N(C)C)[C@H]2O)[C@](C)(O)C[C@@H](C)CN[C@H](C)[C@@H](O)[C@]1(C)O,MIC,Escherichia coli,0.2 µg/mL
same,ED50,Pasteurella multocida [1],< 10 mg/kg
same,MIC,Pasteurella multocida [2],0.05 µg/mL
CC[C@H]1OC(=O)[C@H](C)[C@@H](O[C@H]2C[C@@](C)(OC)[C@](O)(CN3CCCCC3)[C@H](C)O2)[C@H](C)[C@@H](O[C@@H]2O[C@H](C)C[C@H](N(C)C)[C@H]2O)[C@](C)(O)C[C@@H](C)CN[C@H](C)[C@@H](O)[C@]1(C)O,MIC,Escherichia coli,0.39 µg/mL
same,MIC,Pasteurella multocida [2],0.05 µg/mL
CC[C@H]1OC(=O)[C@H](C)[C@@H](O[C@H]2C[C@@](C)(OC)[C@](O)(CSCCO)[C@H](C)O2)[C@H](C)[C@@H](O[C@@H]2O[C@H](C)C[C@H](N(C)C)[C@H]2O)[C@](C)(O)C[C@@H](C)CN[C@H](C)[C@@H](O)[C@]1(C)O,MIC,Escherichia coli,25 µg/mL
same,ED50,Pasteurella multocida [1],> 40 mg/kg
same,MIC,Pasteurella multocida [2],0.39 µg/mL
CC[C@H]1OC(=O)[C@H](C)[C@@H](O[C@H]2C[C@@](C)(OC)[C@](O)(CNC(C)(C)C)[C@H](C)O2)[C@H](C)[C@@H](O[C@@H]2O[C@H](C)C[C@H](N(C)C)[C@H]2O)[C@](C)(O)C[C@@H](C)CN[C@H](C)[C@@H](O)[C@]1(C)O,MIC,Escherichia coli,0.39 µg/mL
same,ED50,Pasteurella multocida [1],9.6 mg/kg
same,MIC,Pasteurella multocida [2],0.05 µg/mL
CCCCNC[C@]1(O)[C@H](C)O[C@@H](O[C@H]2[C@H](C)[C@@H](O[C@@H]3O[C@H](C)C[C@H](N(C)C)[C@H]3O)[C@](C)(O)C[C@@H](C)CN[C@H](C)[C@@H](O)[C@](C)(O)[C@@H](CC)OC(=O)[C@@H]2C)C[C@@]1(C)OC,MIC,Escherichia coli,0.78 µg/mL
same,ED50,Pasteurella multocida [1],17 mg/kg
same,MIC,Pasteurella multocida [2],0.1 µg/mL
CC[C@H]1OC(=O)[C@H](C)[C@@H](O[C@H]2C[C@@](C)(OC)[C@](O)(CNC3CC3)[C@H](C)O2)[C@H](C)[C@@H](O[C@@H]2O[C@H](C)C[C@H](N(C)C)[C@H]2O)[C@](C)(O)C[C@@H](C)CN[C@H](C)[C@@H](O)[C@]1(C)O,MIC,Escherichia coli,0.78 µg/mL
same,ED50,Pasteurella multocida [1],15 mg/kg
same,MIC,Pasteurella multocida [2],0.1 µg/mL
CC[C@H]1OC(=O)[C@H](C)[C@@H](O[C@H]2C[C@@](C)(OC)[C@](O)(CN)[C@H](C)O2)[C@H](C)[C@@H](O[C@@H]2O[C@H](C)C[C@H](N(C)C)[C@H]2O)[C@](C)(O)C[C@@H](C)CN[C@H](C)[C@@H](O)[C@]1(C)O,MIC,Escherichia coli,6.25 µg/mL
same,MIC,Pasteurella multocida [2],0.39 µg/mL
CC[C@H]1OC(=O)[C@H](C)[C@@H](O[C@H]2C[C@@](C)(OC)[C@@](O)(CN(C)C)[C@H](C)O2)[C@H](C)[C@@H](O[C@@H]2O[C@H](C)C[C@H](N(C)C)[C@H]2O)[C@](C)(O)C[C@@H](C)CN[C@H](C)[C@@H](O)[C@]1(C)O,MIC,Escherichia coli,0.39 µg/mL
same,ED50,Pasteurella multocida [1],9.9 mg/kg
same,MIC,Pasteurella multocida [2],< 0.1 µg/mL
CC[C@H]1OC(=O)[C@H](C)[C@@H](O[C@H]2C[C@@](C)(OC)[C@@](O)(CN3CCCC3)[C@H](C)O2)[C@H](C)[C@@H](O[C@@H]2O[C@H](C)C[C@H](N(C)C)[C@H]2O)[C@](C)(O)C[C@@H](C)CN[C@H](C)[C@@H](O)[C@]1(C)O,MIC,Escherichia coli,0.2 µg/mL
same,ED50,Pasteurella multocida [1],7.3 mg/kg
same,MIC,Pasteurella multocida [2],50 µg/mL
CC[C@H]1OC(=O)[C@H](C)[C@@H](O[C@H]2C[C@@](C)(OC)[C@@](O)(CN3CCCCC3)[C@H](C)O2)[C@H](C)[C@@H](O[C@@H]2O[C@H](C)C[C@H](N(C)C)[C@H]2O)[C@](C)(O)C[C@@H](C)CN[C@H](C)[C@@H](O)[C@]1(C)O,MIC,Escherichia coli,0.39 µg/mL
same,ED50,Pasteurella multocida [1],40 mg/kg
same,MIC,Pasteurella multocida [2],< 0.1 µg/mL
CC[C@H]1OC(=O)[C@H](C)[C@@H](O[C@H]2C[C@@](C)(OC)[C@@](O)(CNC3CC3)[C@H](C)O2)[C@H](C)[C@@H](O[C@@H]2O[C@H](C)C[C@H](N(C)C)[C@H]2O)[C@](C)(O)C[C@@H](C)CN[C@H](C)[C@@H](O)[C@]1(C)O,MIC,Escherichia coli,0.2 µg/mL
same,ED50,Pasteurella multocida [1],20 mg/kg
same,MIC,Pasteurella multocida [2],0.05 µg/mL
CC[C@H]1OC(=O)[C@H](C)[C@@H](O[C@H]2C[C@@](C)(OC)[C@@](O)(CN)[C@H](C)O2)[C@H](C)[C@@H](O[C@@H]2O[C@H](C)C[C@H](N(C)C)[C@H]2O)[C@](C)(O)C[C@@H](C)CN[C@H](C)[C@@H](O)[C@]1(C)O,MIC,Escherichia coli,6.25 µg/mL
same,ED50,Pasteurella multocida [1],30 mg/kg
same,MIC,Pasteurella multocida [2],0.39 µg/mL
CC[C@H]1OC(=O)[C@H](C)[C@@H](O[C@H]2C[C@@](C)(OC)[C@@](O)(CNCC3CC3)[C@H](C)O2)[C@H](C)[C@@H](O[C@@H]2O[C@H](C)C[C@H](N(C)C)[C@H]2O)[C@](C)(O)C[C@@H](C)CN[C@H](C)[C@@H](O)[C@]1(C)O,MIC,Escherichia coli,0.39 µg/mL
same,ED50,Pasteurella multocida [1],5.7 mg/kg
same,MIC,Pasteurella multocida [2],0.1 µg/mL
